Reference: the array DNA melting data of Ke et al. (doi:10.1101/2024.01.08.574731)

What was measured:
[1] = folding enthalpy; higher = less favourable; fluorescence melt of hairpins on a sequencing array, two-state fit; details: sodium 0.088 M
How it was run: (§1)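 With Cy3 and quencher oligos annealed, library hairpins on a sequenced MiSeq flow cell were imaged for Cy3 fluorescence in 50 mM Na-HEPES pH 8.0, 25 mM NaCl, in 2.5 °C steps up to 60 °C. Melting temperature and folding enthalpy were derived from bootstrapped two-state fits of signals normalised to pre-quench Cy3 and to control constructs. Four replicates were combined by inverse variance, with fitted temperatures raised by 9.35 °C to match UV melts.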

[2] = melting temperature; fluorescence melt of hairpins on a sequencing array, two-state fit, raised by 9.35 °C to match UV melts; details: sodium 0.088 M
How it was run: as §1

Sequence	folding enthalpy [1]	Tm [2]
GAAGAGCGAAAGCTTTC (((.(((....))))))	-12.2 kcal/mol	31.1 °C
GAAGAGGGAAACTTCTTC (((((.(....).)))))	-30.1 kcal/mol	41 °C
GAAGATGGAAACATCTCC (.(((((....))))).)	-16.3 kcal/mol	33.4 °C
GAAGATGGAAACATCTTC (((((((....)))))))	-48.6 kcal/mol	53.5 °C
GAAGCACGAAAGTGTTTC (((.(((....))).)))	-35.2 kcal/mol	51.1 °C
GAAGCAGGAAACTGTTTC (((.(((....))).)))	-26.7 kcal/mol	38.8 °C
GAAGCCCGAAAGGGTTTC (((.(((....))).)))	-34.4 kcal/mol	56.2 °C
GAAGCCGAAAGGCGGTTC ((((((....)))..)))	-9.79 kcal/mol	47.1 °C
GAAGCCGAAAGGCGTTTC ((((((....)))..)))	-8.82 kcal/mol	44.7 °C
GAAGCCGAAAGGCTGTTC ((((((....)))..)))	-10.4 kcal/mol	47.4 °C
GAAGCCGCGAAAGCGTTC (((..(((....))))))	-11 kcal/mol	26.3 °C
GAAGCCGGAAACGGCTCC (.(((((....))))).)	-9.15 kcal/mol	46.8 °C
GAAGCGGAAACGCTTC ((((((....))))))	-33.6 kcal/mol	67.6 °C
GAAGCTGAAAAGCTTC ((((((....))))))	-31.2 kcal/mol	58.3 °C
GAAGCTGGAAACAGTTTC (((.(((....))).)))	-27.1 kcal/mol	41.6 °C
GAAGGAGGAAACTCCCTC ((.((((....)))).))	-12.1 kcal/mol	28.4 °C
GAAGGCACGAAAGTGTTC (((..(((....))))))	-9.46 kcal/mol	24.6 °C
GAAGGCCGAAAGGCTTTC (((.(((....))).)))	-20.6 kcal/mol	54.2 °C
GAAGGCGAAAGCCGATTC ((((((....)))..)))	-14.7 kcal/mol	57.8 °C
GAAGGCGAAAGCCGTTTC ((((((....)))..)))	-10.9 kcal/mol	39 °C
GAAGGCGAAAGCCTCTTC ((((((....)))..)))	-21.5 kcal/mol	54.5 °C
GAAGGGAAACCTTC (((((....)))))	-20.9 kcal/mol	42.5 °C
GAAGGTGGAAACACCCTC ((.((((....)))).))	-12.1 kcal/mol	33.8 °C

Sequence	folding enthalpy [1]	Tm [2]
GAAGTACCGAAAGGTTTC (((..(((....))))))	-9.64 kcal/mol	27.2 °C
GAAGTACGAAAGTAATTC (((.(((....))).)))	-25.9 kcal/mol	42.9 °C
GAAGTCCGAAAGGATTTC (((.(((....))).)))	-31.6 kcal/mol	50.2 °C
GAAGTGCCGAAAGGCTTC (((..(((....))))))	-7.5 kcal/mol	35.5 °C
GAAGTGCGAAAGCATTC (((.(((....))))))	-13.5 kcal/mol	36.2 °C
GAAGTGGGAAACCACTCC (.(((((....))))).)	-14 kcal/mol	38.4 °C
GAAGTGGGAAACCATTTC (((.(((....))).)))	-30.7 kcal/mol	36.6 °C
GAAGTGGGAAACCGCTTC ((((.((....)).))))	-31.4 kcal/mol	51.6 °C
GAATACGAAAGTAGTTC ((((((....))).)))	-10.9 kcal/mol	26.8 °C
GAATACGAAAGTATATTC ((((((....)))..)))	-15.9 kcal/mol	26.8 °C
GAATACGAAAGTATCTTC ((((((....)))..)))	-28.1 kcal/mol	46.2 °C
GAATACGAAAGTATTTTC ((((((....)))..)))	-19.9 kcal/mol	36.9 °C
GAATACGGAAACGCATTC ((((.((....)).))))	-29.8 kcal/mol	36.8 °C
GAATACGGAAACGTATCC (.(((((....))))).)	-15.8 kcal/mol	35.1 °C
GAATAGGCGAAAGCCTTC (((..(((....))))))	-8.6 kcal/mol	29.1 °C
GAATAGGGAAACCTATTC (((((((....)))))))	-42.1 kcal/mol	50 °C
GAATATGCGAAAGCATTC (((..(((....))))))	-9.12 kcal/mol	25 °C
GAATATGGAAACATATCC (.(((((....))))).)	-13.6 kcal/mol	24.6 °C
GAATCACGAAAGTGTTC (((.(((....))))))	-15.5 kcal/mol	39.3 °C
GAATCAGGAAACCGATTC (((((.(....).)))))	-26.3 kcal/mol	37.8 °C
GAATCCCGAAAGGGGTTC (((.(((....))).)))	-33.9 kcal/mol	58.1 °C
GAATCCGAAAGGAAATTC ((((((....)))..)))	-15.5 kcal/mol	29.1 °C
GAATCCGAAAGGAACTTC ((((((....)))..)))	-13.1 kcal/mol	33.1 °C

Sequence	folding enthalpy [1]	Tm [2]
GAATCCGAAAGGAGCTTC ((((((....)))..)))	-23.6 kcal/mol	41.6 °C
GAATCCGGAAACGGATTC (((((((....)))))))	-45.2 kcal/mol	63.6 °C
GAATCTGGAAACAGATCC (.(((((....))))).)	-17.1 kcal/mol	33.1 °C
GAATCTGGAAACAGGTTC (((.(((....))).)))	-31.5 kcal/mol	44 °C
GAATGAGGAAACTCATCC (.(((((....))))).)	-17.4 kcal/mol	29.9 °C
GAATGCGAAAGCAATTTC ((((((....)))..)))	-9.54 kcal/mol	30.6 °C
GAATGCGAAAGCAGCTTC ((((((....)))..)))	-23 kcal/mol	39.7 °C
GAATGCGAAAGCATATTC ((((((....)))..)))	-11.6 kcal/mol	33 °C
GAATGCGAAAGCATGTTC ((((((....)))..)))	-11.2 kcal/mol	42.6 °C
GAATGCGAAAGCATTC ((((((....))))))	-27.6 kcal/mol	68.4 °C
GAATGCGAAAGCATTTC ((((((....))).)))	-12.5 kcal/mol	50.2 °C
GAATGCGGAAACGTGTTC (((..((....))..)))	-31.8 kcal/mol	40.3 °C
GAATGGGCGAAAGCCTTC (((..(((....))))))	-6.79 kcal/mol	32 °C
GAATGGGGAAACCCATTC (((((((....)))))))	-33.7 kcal/mol	57.6 °C
GAATGGGGAAACCCGTTC (((.(((....))).)))	-35.5 kcal/mol	48.2 °C
GAATGTGAAAACATTC ((((((....))))))	-35.2 kcal/mol	51.3 °C
GAATGTGGAAACACATCC (.(((((....))))).)	-14.1 kcal/mol	36 °C
GAATTACGAAAGTATTC (((.(((....))))))	-13.5 kcal/mol	31.1 °C
GAATTCCGAAAGGACTTC (((.(((....))).)))	-27.7 kcal/mol	36.1 °C
GAATTCGGAAACGAGTTC (((.(((....))).)))	-32.5 kcal/mol	43.9 °C
GAATTGACGAAAGTCTTC (((..(((....))))))	-11.6 kcal/mol	29.6 °C
GAATTGGGAAACTAATTC (((((.(....).)))))	-22.7 kcal/mol	35.5 °C
GAATTTGAAAAAATTC ((((((....))))))	-26.6 kcal/mol	38.8 °C

Sequence	folding enthalpy [1]	Tm [2]
GACAAACGAAAGTTCGTC (((.(((....))).)))	-25.2 kcal/mol	43.2 °C
GACAACCGAAAGGTGGTC (((.(((....))).)))	-35.3 kcal/mol	59.2 °C
GACAACGAAAGTTCAGTC ((((((....)))..)))	-14.7 kcal/mol	27.6 °C
GACAACGAAAGTTCTGTC ((((((....)))..)))	-14.7 kcal/mol	27 °C
GACAACGAAAGTTGGTC ((((((....))).)))	-19.7 kcal/mol	53.1 °C
GACAACGGAAACGTTATC ((.((((....)))).))	-21 kcal/mol	31.5 °C
GACAAGAAATTGTC (((((....)))))	-17.2 kcal/mol	37.2 °C
GACAAGGGAAACCCTGTC ((((.((....)).))))	-27.8 kcal/mol	42.5 °C
GACAAGGGAAACCTCGTC (((.(((....))).)))	-22.6 kcal/mol	34.5 °C
GACACACGAAAGTGCGTC (((.(((....))).)))	-45.2 kcal/mol	54.5 °C
GACACAGGAAACTACGTC (((..((....))..)))	-17 kcal/mol	28.8 °C
GACACAGGAAACTGTGCC (.(((((....))))).)	-14.9 kcal/mol	45 °C
GACACCGAAAGGTAGGTC ((((((....)))..)))	-20.2 kcal/mol	38.7 °C
GACACCGAAAGGTCGGTC ((((((....)))..)))	-16.7 kcal/mol	35 °C
GACACCGAAAGGTCGTC ((((((....))).)))	-21.7 kcal/mol	50.2 °C
GACACCGAAAGGTCTGTC ((((((....)))..)))	-16.6 kcal/mol	35.2 °C
GACACCGAAAGGTGAGTC ((((((....)))..)))	-9.36 kcal/mol	37.3 °C
GACACCGAAAGGTTGGTC ((((((....)))..)))	-16.6 kcal/mol	40.8 °C
GACACCGGAAACGATGTC ((((.((....)).))))	-29.6 kcal/mol	45.2 °C
GACACCGGAAACGGCGTC (((.(((....))).)))	-43 kcal/mol	52.6 °C
GACACGCGAAAGCGGTC (((.(((....))))))	-15.3 kcal/mol	56 °C
GACACGGGAAACCACGTC (((..((....))..)))	-29 kcal/mol	34.6 °C
